Laboratory results as given in ChEMBL document CHEMBL1275449, “Potent in vitro antifungal activities of naturally occurring acetylenic acids” (Antimicrob Agents Chemother, 2008).
Activity calls are given as the source filed them.

Experiments:
Format in all cases: functional, organism-based
Candida albicans [1] = experiment: Antifungal activity against Candida albicans ATCC 60193 at 168.9 uM after 48 hrs by CLSI method
Outline: (§1)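 Candida inocula came from 24–72-h SD agar colonies suspended in saline. They were diluted by OD630 standard curve into RPMI 1640 (0.2% dextrose, 0.03% glutamine, 0.165 M MOPS, pH 7.0) to 1.5 × 10³ CFU/ml. Compounds were run as 11 twofold dilutions in 20% DMSO-saline, in duplicate, at 35°C for 48 h, with OD530 read before and after. Percent growth at the top concentration, IC50, MIC, and MFC (SD agar plating) were derived.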

Nakaseomyces glabratus = experiment: Antifungal activity against Candida glabrata ATCC 90030 at 168.9 uM after 48 hrs by CLSI method; outline: as §1
Candida albicans [2] = experiment: Antifungal activity against Fluconazole resistant Candida albicans isolate 1 at 168.9 uM after 48 hrs by CLSI method
Outline: (§2)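 Candida in CLSI broth microdilution. Saline colony suspension set to 1.5 × 10³ CFU/ml (final) in MOPS-buffered RPMI 1640, pH 7.0. Test agent given as twofold serial dilutions in 20% DMSO-saline, duplicate wells. 35°C for 48 h. Growth read as OD530 before and after incubation. Percent inhibition scored at the highest test concentration.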

Trichophyton rubrum [3] = experiment: Antifungal activity against Trichophyton rubrum ATCC MYA-4438 at 168.9 uM after 5 days by CLSI method
Candida albicans [4] = experiment: Antifungal activity against Candida albicans ATCC 90028 at 168.9 uM after 48 hrs by CLSI method; outline: as §1
Aspergillus fumigatus [5] = experiment: Antifungal activity against Aspergillus fumigatus ATCC 204305 at 168.9 uM after 48 hrs by CLSI method
Trichophyton rubrum [6] = experiment: Antifungal activity against Trichophyton rubrum ATCC 10218 at 168.9 uM after 5 days by CLSI method
Candida albicans [7] = experiment: Antifungal activity against Candida albicans ATCC 32354 at 168.9 uM after 48 hrs by CLSI method; outline: as §1
Candida albicans [8] = experiment: Antifungal activity against Fluconazole resistant Candida albicans isolate 1 at 9.4 uM after 48 hrs by CLSI method; outline: as §2
Candida albicans [9] = experiment: Antifungal activity against Candida albicans ATCC 60193 at 9.4 uM after 48 hrs by CLSI method; outline: as §2
[10] = tested on: Trichophyton mentagrophytes; experiment: Antifungal activity against Trichophyton mentagrophytes ATCC MYA-4439 at 9.4 uM after 5 days by CLSI method
Outline: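 Trichophyton growth scraped from 1–6-week potato dextrose slants and filtered through Miracloth. Inoculum 2.7 × 10⁴ CFU/ml (final) in 5% Alamar blue-RPMI 1640 buffered with MOPS, pH 7.0. Duplicate twofold dilutions from 20% DMSO-saline. Incubated 35°C for 5 days. Fluorescence read at 544 nm excitation, 590 nm emission. Inhibition assessed at the highest test concentration.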

Aspergillus niger [11] = experiment: Antifungal activity against Aspergillus niger ATCC 16404 at 9.4 uM after 48 hrs by CLSI method
Outline: (§3)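 Aspergillus growth on 1–6-week potato dextrose slants scraped and Miracloth-filtered. Inoculum sized by OD630 curve to 2.7 × 10⁴ CFU/ml (final) in 5% Alamar blue-RPMI 1640 (MOPS, pH 7.0). Duplicate twofold dilutions from 20% DMSO-saline. 35°C for 48 h. Fluorescence 544/590 nm read before and after. Percent inhibition taken at the highest test concentration.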

Candida albicans [12] = experiment: Antifungal activity against Candida albicans ATCC 32354 at 9.4 uM after 48 hrs by CLSI method; outline: as §2
Aspergillus flavus [13] = experiment: Antifungal activity against Aspergillus flavus ATCC 204304 at 9.4 uM after 48 hrs by CLSI method; outline: as §3
Candida parapsilosis [14] = experiment: Antifungal activity against Candida parapsilosis ATCC 22019 at 187.7 uM after 48 hrs by CLSI method
Outline: (§4)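 Yeast suspensions made from 3-5 colonies off 24-72 h SD agar plates in saline. They were diluted by OD630 standard curve in RPMI 1640 (0.2% dextrose, 0.03% glutamine, 0.165 M MOPS, pH 7.0) to 1.5 × 10³ CFU/ml. Twofold dilutions (11 concentrations, 20% DMSO-saline) run in duplicate. OD530 read before and after 35°C, 48 h. Line values are top test concentrations; no-growth endpoints give MIC/MFC.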

Candida tropicalis = experiment: Antifungal activity against Candida tropicalis ATCC 750 at 187.7 uM after 48 hrs by CLSI method; outline: as §4
Candida albicans [15] = experiment: Antifungal activity against Fluconazole resistant Candida albicans isolate 1 at 187.7 uM after 48 hrs by CLSI method; outline: as §2
Candida albicans [16] = experiment: Antifungal activity against Candida albicans ATCC 90028 at 187.7 uM after 48 hrs by CLSI method; outline: as §1
Aspergillus fumigatus [17] = experiment: Antifungal activity against Aspergillus fumigatus ATCC 204305 at 187.7 uM after 48 hrs by CLSI method
Aspergillus fumigatus [18] = experiment: Antifungal activity against Aspergillus fumigatus ATCC 90906 at 187.7 uM after 48 hrs by CLSI method
Candida albicans [19] = experiment: Antifungal activity against Candida albicans ATCC 200955 at 187.7 uM after 48 hrs by CLSI method; outline: as §1
Candida albicans [20] = experiment: Antifungal activity against Fluconazole resistant Candida albicans isolate 17 at 187.7 uM after 48 hrs by CLSI method; outline: as §2
Trichophyton rubrum [21] = experiment: Antifungal activity against Trichophyton rubrum ATCC MYA-4438 at 187.7 uM after 5 days by CLSI method
Candida albicans [22] = experiment: Antifungal activity against Candida albicans ATCC 90028 at 169.8 uM after 48 hrs by CLSI method; outline: as §1
Aspergillus flavus [23] = experiment: Antifungal activity against Aspergillus flavus ATCC 204304 at 169.8 uM after 48 hrs by CLSI method
Aspergillus fumigatus [24] = experiment: Antifungal activity against Aspergillus fumigatus ATCC 204305 at 169.8 uM after 48 hrs by CLSI method
Aspergillus niger [25] = experiment: Antifungal activity against Aspergillus niger ATCC 16404 at 169.8 uM after 48 hrs by CLSI method
Trichophyton rubrum [26] = experiment: Antifungal activity against Trichophyton rubrum ATCC MYA-4438 at 169.8 uM after 5 days by CLSI method
Pichia kudriavzevii = experiment: Antifungal activity against Candida krusei ATCC 6258 at 169.8 uM after 48 hrs by CLSI method; outline: as §1
Candida albicans [27] = experiment: Antifungal activity against Candida albicans ATCC 60193 at 198.1 uM after 48 hrs by CLSI method; outline: as §1
Candida albicans [28] = experiment: Antifungal activity against Candida albicans ATCC 32354 at 198.1 uM after 48 hrs by CLSI method; outline: as §1
Candida parapsilosis [29] = experiment: Antifungal activity against Candida parapsilosis ATCC 22019 at 198.1 uM after 48 hrs by CLSI method; outline: as §4
Candida albicans [30] = experiment: Antifungal activity against Candida albicans ATCC 200955 at 198.1 uM after 48 hrs by CLSI method; outline: as §1
Candida albicans [31] = experiment: Antifungal activity against Candida albicans ATCC 90028 at 198.1 uM after 48 hrs by CLSI method; outline: as §1

Measured: Activity

CCCCCC#CCC#CCC#CCC#CCCCC(=O)O
inactive: Candida albicans [1] | Nakaseomyces glabratus | Candida albicans [2] | Trichophyton rubrum [3] | Candida albicans [4] | Aspergillus fumigatus [5] | Trichophyton rubrum [6] | Candida albicans [7]

CC(=O)N1CCN(c2ccc(OCC3COC(Cn4ccnc4)(c4ccc(Cl)cc4Cl)O3)cc2)CC1 (centres undefined) [KETOCONAZOLE]
inactive: Candida albicans [8] | Candida albicans [9] | [10] | Aspergillus niger [11] | Candida albicans [12] | Aspergillus flavus [13]

CCCCCCCCCCC#CCCCCC(=O)O
inactive: Candida parapsilosis [14] | Candida tropicalis | Candida albicans [15] | Candida albicans [16] | Aspergillus fumigatus [17] | Aspergillus fumigatus [18] | Candida albicans [19] | Candida albicans [20] | Trichophyton rubrum [21]

CCCCCCCCCCCCC#CCCCCC(=O)O [6-NONADECYNOIC ACID]
inactive: Candida albicans [22] | Aspergillus flavus [23] | Aspergillus fumigatus [24] | Aspergillus niger [25] | Trichophyton rubrum [26] | Pichia kudriavzevii

CCCCCCCCCC#CCCCCC(=O)O
inactive: Candida albicans [27] | Candida albicans [28] | Candida parapsilosis [29] | Candida albicans [30] | Candida albicans [31]
